pEC50, pKd: −log10 of the molar value. Calls of active or inactive are those of the source. No cut-off for these calls is given here.
How the values were obtained:
[1] = Toxicity in C57BL/6 mouse assessed as body weight change at 10 to 100 mg/kg, ip treated 5 days/week for 3 weeks; type: organism-based; conditions: in vivo, 504 h, dose 10-100 mg/kg
How it was run: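 Male C57BL/6 mice dosed ip with vehicle or compound at 10, 25, 50 or 100 mg/kg, 5 days/week for 3 weeks. Body weight recorded every 2–3 days. n = 3 mice/dose, mean ± SEM.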

[2] = biological target: T1, Protein cereblon/Indoleamine 2,3-dioxygenase 1 (Homo sapiens, UniProt P14902+Q96SW2); assay: Protac activity at IDO1/CRBN in IFNgamma-stimulated human U87 cells assessed as IDO1 degradation at 10 uM measured after 24 hrs by Western blotting analysis relative to control; type: cell-based
How it was run: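 U87 GBM cells primed with human IFNγ 50 ng/mL for 24 h, then exposed to PROTAC at 10 μM for 24 h. Lysates run on western blot; IDO1 bands quantified by densitometry and expressed as percent of normalized IDO1 protein level.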
Target sequence in this assay (P14902 whole entry, looked up): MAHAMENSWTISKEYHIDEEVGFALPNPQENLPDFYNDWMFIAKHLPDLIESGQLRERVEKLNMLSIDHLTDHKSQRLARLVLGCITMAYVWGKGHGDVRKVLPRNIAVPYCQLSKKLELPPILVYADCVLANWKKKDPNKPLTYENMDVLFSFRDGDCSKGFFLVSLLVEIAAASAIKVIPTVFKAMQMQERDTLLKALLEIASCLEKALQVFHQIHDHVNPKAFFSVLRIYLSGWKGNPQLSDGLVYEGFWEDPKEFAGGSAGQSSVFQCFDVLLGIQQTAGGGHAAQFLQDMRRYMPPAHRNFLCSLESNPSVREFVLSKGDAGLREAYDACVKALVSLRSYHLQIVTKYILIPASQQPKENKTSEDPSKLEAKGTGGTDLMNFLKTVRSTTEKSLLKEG
Target sequence in this assay (Q96SW2 whole entry, looked up): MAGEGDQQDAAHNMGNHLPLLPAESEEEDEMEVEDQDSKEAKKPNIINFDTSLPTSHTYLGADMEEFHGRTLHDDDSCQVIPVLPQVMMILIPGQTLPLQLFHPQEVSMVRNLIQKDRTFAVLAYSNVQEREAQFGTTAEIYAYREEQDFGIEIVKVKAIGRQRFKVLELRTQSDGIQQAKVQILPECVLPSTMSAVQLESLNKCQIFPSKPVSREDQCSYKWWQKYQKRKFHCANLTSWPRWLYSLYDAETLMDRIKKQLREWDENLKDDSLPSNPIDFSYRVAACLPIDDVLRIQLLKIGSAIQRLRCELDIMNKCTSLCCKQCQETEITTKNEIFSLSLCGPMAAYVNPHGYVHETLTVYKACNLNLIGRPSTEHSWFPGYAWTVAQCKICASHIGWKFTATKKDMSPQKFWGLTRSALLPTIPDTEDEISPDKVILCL

[3] = biological target: T1, Protein cereblon/Indoleamine 2,3-dioxygenase 1; assay: Protac activity at IDO1/CRBN in IFNgamma-stimulated human U87 cells assessed as IDO1 degradation by measuring decrease in protein level measured after 24 hrs by Western blotting analysis; type: cell-based; conditions: dose 0.1-10 µM, DDE = dose-dependent effect
How it was run: (§1)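 U87 cells given human IFNγ 50 ng/mL for 24 h to induce IDO1, then PROTAC over a dose range starting at 0.01 μM and rising to 30 μM for 24 h. Western blot read-out. IDO1 band densitometry normalized to untreated samples and fitted to give DC50, the concentration giving 50% IDO1 degradation. n = 3 independent experiments, mean ± SEM.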
Target sequence in this assay (P14902 whole entry, looked up): as the sequence (P14902 whole entry, looked up) above
Target sequence in this assay (Q96SW2 whole entry, looked up): as the sequence (Q96SW2 whole entry, looked up) above

[4] = Cmax in C57BL/6 mouse plasma at 25 mg/kg, ip; type: ADME, organism-based; parameters: dose 25 mg/kg, route ip
[5] = biological target: T1, Protein cereblon/Indoleamine 2,3-dioxygenase 1; assay: Protac activity at CRBN/IDO1-FLAG expressed in human U87 cells assessed as IDO1 degradation at 10 uM measured in presence of IDO1 inhibitor BGB-7204 by immunoprecipitated ubiquitination assay; type: cell-based
Target sequence in this assay (P14902 whole entry, looked up): as the sequence (P14902 whole entry, looked up) above
Target sequence in this assay (Q96SW2 whole entry, looked up): as the sequence (Q96SW2 whole entry, looked up) above

[6] = biological target: T1, Protein cereblon/Indoleamine 2,3-dioxygenase 1; assay: Protac activity at CRBN/IDO1-HA expressed in human U87 cells assessed as IDO1 degradation in intracellular nuclear compartment measured at 1 to 10 uM after 24 hrs by Western blotting analysis; type: subcellular; conditions: Nucleus, dose 1-10 µM
Target sequence in this assay (P14902 whole entry, looked up): as the sequence (P14902 whole entry, looked up) above
Target sequence in this assay (Q96SW2 whole entry, looked up): as the sequence (Q96SW2 whole entry, looked up) above

[7] = biological target: T1, Protein cereblon/Indoleamine 2,3-dioxygenase 1; assay: Protac activity at CRBN/IDO1 in IFNgamma-stimulated human GBM43 cells assessed as decrease in kynurenine level measured after 24 hrs by Ehrlich's test; type: cell-based; conditions: GBM43 cell, DDE = dose-dependent effect
How it was run: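 U87 or GBM43 cells given compound together with 50 ng/mL IFNγ for 24 h. Supernatant kynurenine was measured with Ehrlich's reagent. Cells cultured without IFNγ served as control.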
Target sequence in this assay (P14902 whole entry, looked up): as the sequence (P14902 whole entry, looked up) above
Target sequence in this assay (Q96SW2 whole entry, looked up): as the sequence (Q96SW2 whole entry, looked up) above

[8] = Half life in C57BL/6 mouse brain at 25 mg/kg, ip; type: ADME, organism-based
[9] = biological target: T1, Protein cereblon/Indoleamine 2,3-dioxygenase 1; assay: Protac activity at IDO1/CRBN in IFNgamma-stimulated human SK-OV-3 cells assessed as IDO1 degradation by measuring decrease in intracellular protein level measured after 24 hrs by Western blotting analysis; type: cell-based; conditions: dose 1-10 µM, DDE = dose-dependent effect
Target sequence in this assay (P14902 whole entry, looked up): as the sequence (P14902 whole entry, looked up) above
Target sequence in this assay (Q96SW2 whole entry, looked up): as the sequence (Q96SW2 whole entry, looked up) above

[10] = biological target: T1, Protein cereblon/Indoleamine 2,3-dioxygenase 1; assay: Protac activity at IDO1/CRBN in IFNgamma-stimulated human CD18 cells assessed as IDO1 degradation by measuring decrease in intracellular protein level measured after 24 hrs by Western blotting analysis; type: cell-based; conditions: CD18 cell, DDE = dose-dependent effect
[11] = biological target: T2, Indoleamine 2,3-dioxygenase 1 (Homo sapiens, UniProt P14902); assay: Binding affinity to IDO1 (unknown origin) assessed as binary complex stability by measuring half-life by bio-layer interferometry assay
Target sequence in this assay (P14902 whole entry, looked up): as the sequence (P14902 whole entry, looked up) above

[12] = biological target: T1, Protein cereblon/Indoleamine 2,3-dioxygenase 1; assay: Protac activity at IDO1/CRBN in IFNgamma-stimulated human GBM43 cells assessed as IDO1 degradation by measuring decrease in protein level measured at 10 uM for 16 to 96 hrs by Western blotting analysis; type: cell-based; conditions: GBM43 cell, time 16-96 hrs
Ido1/Crbn (Mus musculus) = Ido1/Crbn (Mus musculus) (UniProt P28776+Q8C7D2); assay: Protac activity at CRBN/IDO1 non-enzyme mediated p65 phosphorylation in mouse GL261 cells expressing IDO1 cDNA measured at 0.1 to 10 uM after 24 hrs by Western blotting analysis; conditions: dose 0.1-10 µM
Chain of Ido1/Crbn (Mus musculus) (P28776 whole entry, looked up): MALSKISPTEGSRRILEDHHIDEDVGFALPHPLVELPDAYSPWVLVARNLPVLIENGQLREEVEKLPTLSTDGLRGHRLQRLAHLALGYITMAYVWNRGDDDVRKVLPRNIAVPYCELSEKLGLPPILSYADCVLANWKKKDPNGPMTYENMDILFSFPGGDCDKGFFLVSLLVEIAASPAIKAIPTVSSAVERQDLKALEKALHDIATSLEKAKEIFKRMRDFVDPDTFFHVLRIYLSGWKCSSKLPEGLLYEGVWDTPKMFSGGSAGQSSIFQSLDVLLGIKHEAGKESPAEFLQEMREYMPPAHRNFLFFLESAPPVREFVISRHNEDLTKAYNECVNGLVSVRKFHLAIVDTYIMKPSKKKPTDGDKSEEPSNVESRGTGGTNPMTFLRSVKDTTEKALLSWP
Chain of Ido1/Crbn (Mus musculus) (Q8C7D2 whole entry, looked up): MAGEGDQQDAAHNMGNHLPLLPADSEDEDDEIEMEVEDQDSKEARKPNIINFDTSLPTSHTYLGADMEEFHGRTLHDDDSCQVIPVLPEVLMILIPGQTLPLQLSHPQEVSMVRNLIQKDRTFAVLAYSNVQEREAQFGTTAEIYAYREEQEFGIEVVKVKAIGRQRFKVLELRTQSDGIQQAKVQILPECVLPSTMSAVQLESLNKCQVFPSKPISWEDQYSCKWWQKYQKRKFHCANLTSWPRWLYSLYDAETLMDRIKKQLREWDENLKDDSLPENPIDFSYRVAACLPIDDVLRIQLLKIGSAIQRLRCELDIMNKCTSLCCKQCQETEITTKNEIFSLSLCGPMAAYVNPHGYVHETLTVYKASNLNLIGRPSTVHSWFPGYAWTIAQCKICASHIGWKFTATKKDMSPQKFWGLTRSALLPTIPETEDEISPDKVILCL

[13] = biological target: T1, Protein cereblon/Indoleamine 2,3-dioxygenase 1; assay: Protac activity at IDO1/CRBN in IFNgamma-stimulated human KNS-42 cells assessed as IDO1 degradation measured after 24 hrs by Western blotting analysis; type: cell-based; conditions: dose 0.1-10 µM, DDE = dose-dependent effect
Mus musculus = assay: In vivo Protac activity at IDO1/CRBN in GL261 cells expressing mIDO1 cDNA mouse model assessed as decrease in IDO1 protein level in tumor measured at 25 mg/kg, ip
[14] = biological target: T1, Protein cereblon/Indoleamine 2,3-dioxygenase 1; assay: Protac activity at CRBN/IDO1 in enzyme-null cDNA transfected in human U87 cells assessed as IDO1 degradation by measuring decrease in protein level measured at 0.1 to 10 uM after 24 hrs by Western blotting analysis; type: cell-based; conditions: dose 0.1-10 µM
[15] = biological target: T1, Protein cereblon/Indoleamine 2,3-dioxygenase 1; assay: Binding affinity to CRBN /IDO1 (unknown origin) assessed as ternary complex stability by measuring half-life by bio-layer interferometry assay; type: protein assay
How it was run: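 For the ternary complex, compound was preincubated with a 25-fold molar excess of CRBN, and binding of this binary complex to IDO1 was followed in real time.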

[16] = Drug uptake in C57BL/6 mouse brain at 25 mg/kg, ip measured after 6 hrs by equilibrium dialysis; type: ADME, organism-based; conditions: in vivo
How it was run: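 C57BL/6 mice received a single 25 mg/kg ip dose. Serum and brain were sampled at 0 to 24 h and the drug was quantified by mass spectrometry (n = 3 mice/dose). Binding to mouse brain homogenate was measured by 6 h equilibrium dialysis.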

[17] = Drug uptake in C57BL/6 mouse serum at 10 to 100 mg/kg, ip treated 5 days/week for 3 weeks by LC/MS/MS analysis; type: ADME, organism-based; conditions: in vivo, 504 h, dose 10-100 mg/kg
How it was run: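 Male C57BL/6 mice dosed ip at 10, 25, 50 or 100 mg/kg, 5 days/week for 3 weeks, alongside vehicle. After 3 weeks, serum and brain homogenate were analysed by mass spectrometry for drug level; mean ± SEM, n = 3 mice/dose.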

[18] = biological target: T1, Protein cereblon/Indoleamine 2,3-dioxygenase 1; assay: Protac activity at IDO1/CRBN in IFNgamma-stimulated human U87 cells assessed as IDO1 degradation measured after 24 hrs by Western blotting analysis; type: cell-based; how it was run: as §1
Target sequence in this assay (P14902 whole entry): as the sequence (P14902 whole entry, looked up) above
Target sequence in this assay (Q96SW2 whole entry): as the sequence (Q96SW2 whole entry, looked up) above

[19] = biological target: T1, Protein cereblon/Indoleamine 2,3-dioxygenase 1; assay: Protac activity at CRBN/IDO1 non-enzyme mediated NF-kappaB signal in IFNgamma-stimulated human GBM43 cells assessed as decrease in p65 phosphorylation at 0.1 to 10 uM measured after 24 hrs Western blotting assay; type: cell-based; conditions: GBM43 cell, dose 0.1-10 µM
How it was run: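 IFNγ-stimulated cells were induced for 24 h, then treated at several concentrations for 24 h. Lysates were western blotted for IDO1, phospho-p65, total p65 and GAPDH.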

[20] = biological target: T1, Protein cereblon/Indoleamine 2,3-dioxygenase 1; assay: Protac activity at IDO1/CRBN in IFNgamma-stimulated human PBMC cells isolated form non-GBM patient assessed as IDO1 degradation by measuring decrease in intracellular protein level measured after 24 hrs by Western blotting analysis; type: cell-based; conditions: DDE = dose-dependent effect
[21] = Drug uptake in C57BL/6 mouse liver at 50 mg/kg, ip treated 5 days/week for 3 weeks by LC/MS/MS analysis; type: ADME, organism-based; conditions: in vivo, 504 h
[22] = biological target: T2, Indoleamine 2,3-dioxygenase 1; assay: Binding affinity to IDO1 (unknown origin) assessed as dissociation constant by bio-layer interferometry assay
How it was run: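 Bio-layer interferometry measured binding to IDO1 at 30 °C in PBS with 0.5% DMSO. Kd, kon and koff were derived.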
Target sequence in this assay (P14902 whole entry): as the sequence (P14902 whole entry, looked up) above

## C[C@@H](C(=O)Nc1ccc(OC2CCN(C(=O)CCOCCOCCNc3cccc4c3C(=O)N(C3CCC(=O)NC3=O)C4=O)CC2)cc1)[C@H]1CC[C@@H](c2ccnc3ccc(F)cc32)CC1 (some centres undefined)
[1]
  Activity: Non-Toxic
[2]
  Activity: 94%
[3]
  Activity: Dde
[4]
  Cmax: 365 µM
[5]
  Activity: Active
[6]
  Activity: Active
[7]
  inhibition: Dde
[8]
  half-life: 498 min
[9]
  Activity: Dde
[10]
  Activity: Dde
[11]
  T1/2: 16 s
[12]
  Activity: Active
Ido1/Crbn (Mus musculus)
  inhibition: Active
[13]
  Activity: Dde
Mus musculus
  Activity: Active
[14]
  Activity: Active
[15]
  T1/2: 7.7 min
[16]
  Drug uptake: 99.8%
[17]
  Drug uptake: Active
[18]
  pEC50: 6.48
[19]
  inhibition: Active
[20]
  Activity: Dde
[21]
  Drug uptake: Active
[22]
  pKd: 6.19

Reference: ChEMBL document CHEMBL5150051, “Identification and Characterization of a Novel Indoleamine 2,3-Dioxygenase 1 Protein Degrader for Glioblastoma” (J Med Chem, 2022)
